Experimental data reported in article PMC4273560 (Neurobiology of disease, 2014).
Entries after “also recorded” stand apart in the source; their conditions may differ. Ends that are not written are not given here. Peptide text beside a SMILES is read from it. * marks the point of attachment. FITC = O=C1OC2(c3ccc(O)cc3Oc3cc(O)ccc32)c2ccc(NC(=S)*)cc21

Columns and labels:
CD31 + brain microvessel = details: mouse, in vivo
ICAM-1 [1] = assay: Cross binding of JAM-Ap-FITC to ICAM-1; design: species or system mouse; details: increasing concentrations of anti-ICAM-1 antibody; presence and absence of JAM-A
Method in brief: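 bEnd.3 JAM-A-knockdown cells (stable shRNA) and JAM-A-expressing mBMEC in 96-well plates were primed with IL-1β plus TNF-α for 6 h or OGD/reoxygenation for 24 h in DMEM. They then received FITC-peptide with or without increasing anti-ICAM-1 antibody in D-PBS for 30 min at 4 °C. Cells washed 3×, fixed in 4% paraformaldehyde, and fluorescence read. FITC-scrambled peptide served as control.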

JAM-A [2] = target: T1, JAM-A (Mus musculus, UniProt O88792); details: brain endothelial cells; ref Stamatovic et al., 2012; cited from earlier work
T1 sequence (O88792 27-300): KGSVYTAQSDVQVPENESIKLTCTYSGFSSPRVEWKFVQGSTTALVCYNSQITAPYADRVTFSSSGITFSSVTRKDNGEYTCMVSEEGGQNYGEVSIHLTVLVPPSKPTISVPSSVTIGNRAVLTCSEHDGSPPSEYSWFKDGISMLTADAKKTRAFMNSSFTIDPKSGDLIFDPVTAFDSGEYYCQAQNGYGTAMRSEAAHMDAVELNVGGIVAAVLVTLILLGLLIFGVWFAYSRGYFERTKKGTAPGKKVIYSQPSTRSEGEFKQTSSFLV

ICAM-1 [3] = assay: Cell-based ELISA, ICAM-1 surface expression on mBMEC; design: species or system mouse; details: CCL2 100 ng/ml
JAM-A [4] = target: T1, JAM-A; assay: Cell-based ELISA, JAM-A surface expression on mBMEC; details: CCL2 100 ng/ml; 2 and 24 h; p < 0.001
mBMEC = format: cell-based, mouse; details: 12 h
mBMEC monolayers = assay: In vitro permeability of mBMEC monolayers to inulin; format: cell-based, mouse; details: JAM-Ap 0.1–1000 μg/ml, 0–72 h
[5] = Physiological variables of mice before, during and 6 hrs after tMCAO; format: in vivo, mouse; details: ip injection, n = 10
[6] = system: neutrophils and monocytes in blood; details: mouse, in vivo
JAM-A [7] = target: T1, JAM-A; format: binding
Method in brief: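 mBMEC (first passage) plated in 96-well plates and incubated with a constant level of FITC-labelled peptide plus increasing unlabelled peptide. Cells washed 3× and fixed in 4% paraformaldehyde for 15 min at room temperature. Fluorescence read on a plate reader. Percent inhibition plotted against concentration and IC50 read from the curve. Three independent experiments.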

BBB, FITC-inulin = details: mouse, in vivo

CC(C)C[C@H](NC(=O)[C@@H](NC(=O)[C@H](Cc1ccc(O)cc1)NC(=O)[C@H](CC(=O)O)NC(=O)[C@H](CC(=O)O)NC(=O)[C@H](CC(N)=O)NC(=O)[C@H](CO)NC(=O)[C@H](Cc1ccccc1)NC(=O)[C@H](C)NC(=O)[C@H](CCCNC(=N)N)NC(=O)[C@@H](NC(=O)[C@H](CO)NC(=O)[C@H](CCCCNC(=S)Nc1ccc2c(c1)C(=O)OC21c2ccc(O)cc2Oc2cc(O)ccc21)NC(=O)[C@@H]1CCCN1C(=O)[C@@H](N)CC(N)=O)[C@@H](C)O)C(C)C)C(=O)N[C@@H](CC(N)=O)C(=O)N1CCC[C@H]1C(=O)N[C@H](C(=O)N[C@H](C(=O)NCC(=O)O)[C@@H](C)O)[C@@H](C)O [JAM-Ap-FITC] (H-NPK(FITC)STRAFSNDDYVLNPTTG-OH; N-terminus and C-terminus assumed)
accumulation at luminal side of CD31 + brain microvessel (CD31 + brain microvessel): high accumulation
association with CD45 + cells in brain (CD31 + brain microvessel): not associated with CD45 + cells
nonspecific trapping in ischemic lesion (CD31 + brain microvessel): comparable with labeled control peptide (cp), at the level of threshold
accumulation in liver and lung microvessels or tissue (CD31 + brain microvessel; ip): did not detect significant amount
binding affinity for ICAM-1 (ICAM-1 [1]): very low binding affinity

CCL2: chemokine CCL2 (PeproTech)
JAM-A relocalization (JAM-A [2]): JAM-A became relocalized from the lateral to the apical membrane of brain endothelial cells
ICAM-1 surface expression (ICAM-1 [3]): surface expression was also increased; also recorded: A similar degree of surface accumulation
cell surface (apical) expression of JAM-A (JAM-A [4]): increased apical membrane JAM-A expression; also recorded: an increase in cell surface (apical) expression of JAM-A

NPKSTRAFSNDDYVLNPTTG [JAM-Ap]
cell viability after treatment (mBMEC): > 99%
effect on barrier permeability to inulin (5 kDa), in vitro (mBMEC monolayers): no effect on barrier permeability to inulin
Glucose ([5]; 15 min MCAO): 142 ± 6 g/dL
PCO2 ([5]; 15 min MCAO): 34±2
PO2 ([5]; 15 min MCAO): 110±7
pH ([5]; 15 min MCAO): 7.32±0.012
rCBF ([5]; 15 min MCAO): 13±2%
Glucose ([5]; 6 hr post-tMCAO): 128 ± 9 g/dL
PCO2 ([5]; 6 hr post-tMCAO): 36±1
PO2 ([5]; 6 hr post-tMCAO): 115±10
pH ([5]; 6 hr post-tMCAO): 7.36±0.018
rCBF ([5]; 6 hr post-tMCAO): 100±1%
Glucose ([5]; before): 135 ± 3 g/dL
PCO2 ([5]; before): 32±2
PO2 ([5]; before): 123±5
pH ([5]; before): 7.36±0.03
rCBF ([5]; before): 100±0%
blood MO (monocytes) [6]: 3.95 10^8
blood PMN [6]: 0.99 10^9/l
IC50 (JAM-A [7]): 25 nM
BBB permeability in control mice (BBB, FITC-inulin): no effect on permeability
